Data from ChEMBL document CHEMBL1144723, “Antiproliferative limonoids of a Malleastrum sp. from the Madagascar rainforest” (J Nat Prod, 2008).

Columns and labels:
Type in all cases: functional, cell-based
[1] = system: U-937; experiment: Antiproliferative activity against human U937 cells after 96 hrs by CellTiter-Glo luminescent cell viability assay; settings: U-937, 96 h
How it was run: (§1)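 Cells were cultured with compound present continuously at 0.3–10000 nM, or without compound, for 96 h. Growth was read by ATP luminescence (CellTiter-Glo). IC50 is the concentration giving 50% growth inhibition versus untreated cells. Vinblastine served as the positive control. Two separate replicate experiments were run.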

[2] = Antiproliferative activity against human HS22T1 cells after 96 hrs by CellTiter-Glo luminescent cell viability assay; settings: HS22T1, 96 h; how it was run: as §1
[3] = system: HT-29; experiment: Antiproliferative activity against human HT29 cells after 96 hrs by CellTiter-Glo luminescent cell viability assay; settings: HT-29, 96 h; how it was run: as §1
[4] = system: A2780; experiment: Antiproliferative activity against human A2780 cells after 96 hrs by CellTiter-Glo luminescent cell viability assay; settings: A2780, 96 h
[5] = system: MDA-MB-435; experiment: Antiproliferative activity against human MDA-MB-435 cells after 96 hrs by CellTiter-Glo luminescent cell viability assay; settings: MDA-MB-435, 96 h; how it was run: as §1

Compound | IC50 [1] [nM] | IC50 [2] [nM] | IC50 [3] [nM] | IC50 [4] [nM] | IC50 [5] [nM]
CC(=O)O[C@]12OC[C@@]3(C)C(=O)C=C[C@@](C)([C@@H]13)[C@H]1[C@@H](O)[C@H](OC(=O)C(C)C)[C@@]3(C)[C@H](c4ccoc4)C[C@H]4O[C@]43[C@]1(C)C2=O [MALLEASTRONE A] | 200 | 240 | 240 | 490 | 410
CC(=O)O[C@]12OC[C@@]3(C)C(=O)C[C@@H](O)[C@@](C)([C@@H]13)[C@H]1[C@@H](O)[C@H](OC(=O)C(C)C)[C@@]3(C)[C@H](c4ccoc4)C[C@H]4O[C@]43[C@]1(C)C2=O [MALLEASTRONE C] |  |  |  | 18000 | 
CC[C@]1(O)C[C@@H]2CN(CCc3c([nH]c4ccccc34)[C@@](C(=O)OC)(c3cc4c(cc3OC)N(C)[C@H]3[C@@](O)(C(=O)OC)[C@H](OC(C)=O)[C@]5(CC)C=CCN6CC[C@]43[C@@H]65)C2)C1 [VINBLASTINE] | 0.49 | 1.38 | 0.53 |  | 0.27
CC[C@H](C)C(=O)O[C@H]1[C@H](O)[C@@H]2[C@@]3(C)C=CC(=O)[C@]4(C)CO[C@](OC(C)=O)(C(=O)[C@@]2(C)[C@@]25O[C@@H]2C[C@@H](c2ccoc2)[C@]15C)[C@H]34 [MALLEASTRONE B] | 190 | 230 | 220 | 630 | 340
